Series [1] concerns Canis familiaris. As to the kind of experiment: Reduction in heart rate in anesthetized acute myocardial infarction dog model at 20 mg/kg, iv administered 10 mins prior to infarction (reference value: 6 bpm). The format is functional, Canis lupus familiaris.
Series [2] concerns Canis familiaris. In words: Reduction in heart rate in anesthetized acute myocardial infarction dog model at 40 mg/kg, iv administered 10 mins prior to infarction (reference value: 6 bpm). The format is functional, Canis lupus familiaris.
Series [3] has as its system Canis familiaris. In words: Hypotensive activity in iv dosed anesthetized dog at higher doses. The format is ADME, organism-based, Canis lupus familiaris. The conditions noted are these: in vivo.
In series [4] the test system is Canis familiaris. In words: Antiarrhythmic activity in anesthetized acute myocardial infarction dog model assessed as normal ECG complexes at 20 mg/kg, iv administered 10 mins prior to infarction measured during 1-hr postinfarction period (reference value: 19%). In kind it is functional, Canis lupus familiaris, Heart. In short, it runs like this:
(§1)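 Sclerosing agent (tetrafluorohexachlorobutane) injected into the anterior descending coronary artery to produce a multifocal ventricular arrhythmia. Single iv dose 10 min before infarction. Segmented ECG tracings over the 1 h after infarction were scored as the percentage of complexes of sinus origin (normal). Saline controls were run alongside.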

The subject of series [5] is Canis familiaris. As to the kind of experiment: Effect on cardiac conduction in anesthetized acute myocardial infarction dog model assessed as increase in QT duration at 20 mg/kg, iv administered 10 mins prior to infarction measured after 10 mins (reference value: 2 ms). In kind it is functional, Canis lupus familiaris, Heart.
Series [6] has as its system Canis familiaris. In words: Antiarrhythmic activity in anesthetized acute myocardial infarction dog model assessed as normal ECG complexes at 40 mg/kg, iv administered 10 mins prior to infarction measured during 1-hr postinfarction period (reference value: 19%). In kind it is functional, Canis lupus familiaris, Heart. In short, it runs like this: as §1
Series [7] relates to Canis familiaris. In words: Effect on cardiac conduction in anesthetized acute myocardial infarction dog model assessed as increase in PR interval at 20 mg/kg, iv administered 10 mins prior to infarction measured after 10 mins (reference value: 0 ms). In kind it is functional, Canis lupus familiaris, Heart.
The test system of series [8] is Canis familiaris. In words: Effect on cardiac conduction in anesthetized acute myocardial infarction dog model assessed as increase in PR interval at 40 mg/kg, iv administered 10 mins prior to infarction measured after 10 mins (reference value: 0 ms). In kind it is functional, Canis lupus familiaris, Heart.
Series [9] relates to Canis familiaris. As to the kind of experiment: Myocardial depressant activity in iv dosed anesthetized dog at higher doses. The conditions noted are these: in vivo. The format is ADME, organism-based, Canis lupus familiaris, Myocardium.
In series [10] the test system is Canis familiaris. As to the kind of experiment: Effect on cardiac conduction in anesthetized acute myocardial infarction dog model assessed as increase in QT duration at 40 mg/kg, iv administered 10 mins prior to infarction measured after 10 mins (reference value: 2 ms). The format is functional, Canis lupus familiaris, Heart.
For series [11], the system named is Canis familiaris. As to the kind of experiment: Effect on cardiac conduction in anesthetized acute myocardial infarction dog model assessed as increase in QT duration at 2.5 mg/kg, iv administered 10 mins prior to infarction measured after 10 mins (reference value: 2 ms). In kind it is functional, Canis lupus familiaris, Heart.
The subject of series [12] is Canis familiaris. As to the kind of experiment: Effect on cardiac conduction in anesthetized acute myocardial infarction dog model assessed as increase in PR interval at 5 mg/kg, iv administered 10 mins prior to infarction measured after 10 mins (reference value: 0 ms). The format is functional, Canis lupus familiaris, Heart.
Series [13] concerns Canis familiaris. As to the kind of experiment: Reduction in heart rate in anesthetized acute myocardial infarction dog model at 10 mg/kg, iv administered 10 mins prior to infarction (reference value: 6 bpm). The format is functional, Canis lupus familiaris.
For series [14], the system named is Canis familiaris. In words: Reduction in heart rate in anesthetized acute myocardial infarction dog model at 2.5 mg/kg, iv administered 10 mins prior to infarction (reference value: 6 bpm). The format is functional, Canis lupus familiaris.
Series [15] deals with Canis familiaris. In words: Antiarrhythmic activity in anesthetized acute myocardial infarction dog model assessed as normal ECG complexes at 5 mg/kg, iv administered 10 mins prior to infarction measured during 1-hr postinfarction period (reference value: 19%). In kind it is functional, Canis lupus familiaris, Heart. In short, it runs like this:
as §1

The subject of series [16] is Canis familiaris. In words: Effect on cardiac conduction in anesthetized acute myocardial infarction dog model assessed as increase in QT duration at 10 mg/kg, iv administered 10 mins prior to infarction measured after 10 mins (reference value: 2 ms). In kind it is functional, Canis lupus familiaris, Heart.
In series [17] the test system is Canis familiaris. In words: Antiarrhythmic activity in iv dosed anesthetized acute myocardial infarction dog model assessed as protection against ventricular arrhythmia development administered 10 mins prior to infarction measured during 1-hr postinfarction period. The format is functional, Canis lupus familiaris, Heart. The conditions noted are these: Canis lupus familiaris, Heart, iv; read-out: ED75. In short, it runs like this: as §1

Series [18] concerns Canis familiaris. In words: Reduction in heart rate in anesthetized acute myocardial infarction dog model at 5 mg/kg, iv administered 10 mins prior to infarction (reference value: 6 bpm). The format is functional, Canis lupus familiaris.
Series [19] deals with Canis familiaris. As to the kind of experiment: Antiarrhythmic activity in anesthetized acute myocardial infarction dog model assessed as normal ECG complexes at 2.5 mg/kg, iv administered 10 mins prior to infarction measured during 1-hr postinfarction period (reference value: 19%). In kind it is functional, Canis lupus familiaris, Heart. In short, it runs like this: as §1

Series [20] relates to Canis familiaris. As to the kind of experiment: Effect on cardiac conduction in anesthetized acute myocardial infarction dog model assessed as increase in PR interval at 2.5 mg/kg, iv administered 10 mins prior to infarction measured after 10 mins (reference value: 0 ms). The format is functional, Canis lupus familiaris, Heart.
In series [21] the test system is Canis familiaris. In words: Antiarrhythmic activity in anesthetized acute myocardial infarction dog model assessed as normal ECG complexes at 10 mg/kg, iv administered 10 mins prior to infarction measured during 1-hr postinfarction period (reference value: 19%). The format is functional, Canis lupus familiaris, Heart. The gist of the method:
as §1

In series [22] the test system is Canis familiaris. In words: Effect on cardiac conduction in anesthetized acute myocardial infarction dog model assessed as increase in QT duration at 5 mg/kg, iv administered 10 mins prior to infarction measured after 10 mins (reference value: 2 ms). In kind it is functional, Canis lupus familiaris, Heart.
Series [23] deals with Canis familiaris. In words: Effect on cardiac conduction in anesthetized acute myocardial infarction dog model assessed as increase in PR interval at 10 mg/kg, iv administered 10 mins prior to infarction measured after 10 mins (reference value: 0 ms). In kind it is functional, Canis lupus familiaris, Heart.

Turning to `CCN(CC)CCNC(=O)c1ccc(N)cc1` [PROCAINAMIDE], the Activity was 26 bpm with Canis familiaris [1]; 25 bpm with Canis familiaris [2]; “Toxic” in the series with Canis familiaris [3]; 32% in the series on Canis familiaris [4]; 55% in the series on Canis familiaris [6]; “Toxic” with Canis familiaris [9]. Moreover, the Time in the series on Canis familiaris [5] came to 40 ms; with Canis familiaris [7], 10 ms; in the series on Canis familiaris [8], 23 ms; in the series with Canis familiaris [10], 33 ms.
As to `C=C[C@H]1CN2CC[C@H]1C[C@@H]2[C@@H](O)c1ccnc2ccc(OC)cc12` [QUINIDINE], the Time amounted to 33 ms in the series with Canis familiaris [11]; 8 ms in the series on Canis familiaris [12]; 78 ms with Canis familiaris [16]; 0 ms in the series on Canis familiaris [20]; 36 ms in the series with Canis familiaris [22]; 15 ms with Canis familiaris [23]. Moreover, the Activity with Canis familiaris [13] is recorded as 31 bpm; in the series on Canis familiaris [14] it was 21 bpm; with Canis familiaris [15] it was 46%; in the series on Canis familiaris [18], 24 bpm; in the series with Canis familiaris [19], 25%; in the series with Canis familiaris [21], 89%. Besides, the ED75 in the series on Canis familiaris [17] came to 9.4 mg/kg.

These data come from ChEMBL document CHEMBL3244101, “2-, 3-, and 4-(alpha, alpha, beta, beta-tetrafluorophenethyl)benzylamines. A new class of antiarrhythmic agents” (J Med Chem, 1977).
